Assay results from different studies.
Compare with care: the assays were run in different laboratories.
Effect on: cell growth or viability

O=C(N/N=C/c1c(O)ccc2ccccc12)c1cc(-c2ccc3ccccc3c2)n[nH]1
IC50 (1205Lu; MTS; 48 h): 5800 nM

C[C@@H](Oc1cc(-c2cnn(C3CCNCC3)c2)cnc1N)c1c(Cl)ccc(F)c1Cl
IC50 (BJ; 72 h): 2110 nM

Oc1ccc(Nc2nc(-c3ccc(Cl)cc3)cs2)cc1
IC50 (1205Lu; MTS; 24 h): > 100000 nM

Oc1ccc(-c2ccc3cc(O)ccc3c2)c(O)c1
IC50 (CHL; MTT; 24 h): 119 µg/mL

COc1cc2nccc(Oc3ccc(NC(=O)C4(C(=O)Nc5ccc(F)cc5)CC4)cc3)c2cc1OC
IC50 (BJ; 72 h): 4520 nM

C[C@H]1[C@@H](O)O[C@@H]2O[C@@]3(C)CC[C@H]4[C@H](C)CC[C@@H]1[C@@]24OO3
IC50 (IOSE-144; CCK-8; 48 h): > 50000 nM

COc1cc2c(Oc3ccc(NC(=O)C4(C(=O)Nc5ccc(F)cc5)CC4)cc3F)ccnc2cc1OCCCN1CCOCC1
IC50 (BJ; 72 h): 180 nM

COc1cc(Nc2nccc(-c3cnn4nc(OC)ccc34)n2)cc(C(F)(F)F)c1
IC50 (HuTu80; ATP luminescence): 150 nM

CC(=O)O[C@H]1C(=O)[C@@]2(C)[C@H]([C@H](OC(=O)c3ccccc3)[C@]3(O)C[C@H](OC(=O)[C@H](O)[C@@H](NC(=O)c4ccccc4)c4ccccc4)C(C)=C1C3(C)C)[C@]1(OC(C)=O)CO[C@@H]1C[C@@H]2O
IC50 (LN-18): 1 µg/mL

COc1cccc2c1C(=O)c1c(O)c3c(c(O)c1C2=O)C[C@@](O)(C(=O)CO)C[C@@H]3O[C@H]1C[C@H](N)[C@H](O)[C@H](C)O1
IC50 (WI-38 VA13; MTT; 48 h): 0.22 µg/mL

COc1cccc2c1C(=O)c1c(O)c3c(c(O)c1C2=O)C[C@@](O)(C(=O)CO)C[C@@H]3O[C@H]1C[C@H](N)[C@H](O)[C@H](C)O1
IC50 (4T1.2; MTT; 48 h): 0.272 µg/mL

C[C@@H](Oc1cc(-c2cnn(C3CCNCC3)c2)cnc1N)c1c(Cl)ccc(F)c1Cl
IC50 (SW-1736; MTT; 72 h): 2500 nM
